Experimental data published in ChEMBL document CHEMBL4145632, “Selective Irreversible Inhibitors of the Wnt-Deacylating Enzyme NOTUM Developed by Activity-Based Protein Profiling” (ACS Med Chem Lett, 2018).
Active and inactive are the calls of the source. The rule behind the calls is not given here.

How the values were obtained:
Type in all cases: cell-based
[1] = biological target: T1, Palmitoleoyl-protein carboxylesterase NOTUM (Homo sapiens, UniProt Q6P988); experiment: Inhibition of rhodamine-tagged FP probe binding to recombinant human C-terminal FLAG-tagged NOTUM expressed in HEK293T cells pretreated for 30 mins followed by rhodamine-tagged FP probe addition and measured after 30 mins by SDS-PAGE fluorescence analysis
T1 sequence (Q6P988 whole entry): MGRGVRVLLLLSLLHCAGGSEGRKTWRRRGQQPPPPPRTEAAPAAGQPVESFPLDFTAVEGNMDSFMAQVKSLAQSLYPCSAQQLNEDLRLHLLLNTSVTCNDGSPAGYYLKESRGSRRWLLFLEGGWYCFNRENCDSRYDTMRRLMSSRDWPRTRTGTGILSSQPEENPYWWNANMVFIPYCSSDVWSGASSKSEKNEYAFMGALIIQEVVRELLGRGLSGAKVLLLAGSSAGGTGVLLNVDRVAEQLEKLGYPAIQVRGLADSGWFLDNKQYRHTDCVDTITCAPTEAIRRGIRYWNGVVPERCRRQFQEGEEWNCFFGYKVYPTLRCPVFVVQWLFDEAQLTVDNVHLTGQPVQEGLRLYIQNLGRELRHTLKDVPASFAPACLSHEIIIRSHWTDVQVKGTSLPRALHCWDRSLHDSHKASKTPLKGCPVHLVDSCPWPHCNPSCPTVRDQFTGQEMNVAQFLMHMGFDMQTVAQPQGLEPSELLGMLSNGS

[2] = biological target: T2, Palmitoyl-protein thioesterase 1 (Homo sapiens) (UniProt P50897); experiment: Inhibition of ABC45 probe binding to PPT1 in human SW620 cells at 0.1 to 10 uM pretreated for 2 hrs followed by ABC45 probe addition and measured after 30 mins by rhodamine-azide reporter tagged based SDS-PAGE fluorescence analysis
T2 sequence (whole entry): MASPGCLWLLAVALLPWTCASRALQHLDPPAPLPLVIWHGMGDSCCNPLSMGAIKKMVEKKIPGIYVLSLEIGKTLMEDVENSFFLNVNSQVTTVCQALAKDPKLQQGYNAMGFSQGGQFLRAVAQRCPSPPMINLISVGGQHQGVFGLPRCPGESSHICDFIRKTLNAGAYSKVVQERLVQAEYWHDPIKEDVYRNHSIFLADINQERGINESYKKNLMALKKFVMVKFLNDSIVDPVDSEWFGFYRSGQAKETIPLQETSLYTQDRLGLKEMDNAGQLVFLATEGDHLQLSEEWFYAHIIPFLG
Summary of the method: (§1)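 SW620 cells were treated in situ with compound at the stated concentrations for 2 h at 37 °C. Soluble and membrane proteomes were then labeled with the PPT1-directed probe ABC45 or FP-Rh. Competition was read by SDS-PAGE and in-gel fluorescence scanning.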

[3] = biological target: T1, Palmitoleoyl-protein carboxylesterase NOTUM; experiment: Inhibition of rhodamine-tagged FP probe binding to NOTUM in human SW620 cells conditioned media pretreated for 30 mins followed by rhodamine-tagged FP probe addition and measured after 30 mins by SDS-PAGE fluorescence analysis
[4] = biological target: T1, Palmitoleoyl-protein carboxylesterase NOTUM; experiment: Inhibition of rhodamine-tagged FP probe binding to NOTUM in human SW620 cells conditioned media at 0.1 to 3 uM pretreated for 30 mins followed by rhodamine-tagged FP probe addition and measured after 30 mins by SDS-PAGE fluorescence analysis; conditions: 0.5 h
[5] = biological target: T3, Monoacylglycerol lipase ABHD6 (Homo sapiens) (UniProt Q9BV23); experiment: Inhibition of ABHD6 in human SW620 cells at 10 uM after 2 hrs by FP-biotin probe based LC-MS analysis
T3 sequence (whole entry): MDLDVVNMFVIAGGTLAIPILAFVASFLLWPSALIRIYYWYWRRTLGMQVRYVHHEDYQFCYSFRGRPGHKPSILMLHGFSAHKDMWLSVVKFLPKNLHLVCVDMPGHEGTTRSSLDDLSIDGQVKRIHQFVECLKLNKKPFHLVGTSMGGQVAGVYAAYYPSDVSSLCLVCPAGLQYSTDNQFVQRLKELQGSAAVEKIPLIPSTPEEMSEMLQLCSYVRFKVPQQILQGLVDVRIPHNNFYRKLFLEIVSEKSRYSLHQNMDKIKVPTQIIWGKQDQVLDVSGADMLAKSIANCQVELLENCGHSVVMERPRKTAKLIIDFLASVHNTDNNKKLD

[6] = biological target: T1, Palmitoleoyl-protein carboxylesterase NOTUM; experiment: Inhibition of NOTUM in human SW620 cells conditioned medium at 10 uM after 1 hr by FP-biotin probe based LC-MS analysis relative to control
Summary of the method: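 SW620 conditioned medium was treated with compound (0.5 or 10 μM) or DMSO for 1 h at 37 °C. Peptides were labeled with light (compound) or heavy (DMSO) formaldehyde, combined and analyzed by MS. Values are light/heavy median peptide ratios from two independent experiments, ±SEM.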

[7] = biological target: T1, Palmitoleoyl-protein carboxylesterase NOTUM; experiment: Inhibition of NOTUM in human SW620 cells conditioned medium assessed as preservation of Wnt3A activity pretreated for 1 hr followed by Wnt3A producing L-cell addition for 2 hrs and subsequent […]-STF cell addition and measured after 24 hrs by luciferase reporter gene assay
[8] = biological target: T3, Monoacylglycerol lipase ABHD6 (Homo sapiens); experiment: Inhibition of rhodamine-tagged FP probe binding to ABHD6 in human SW620 cells at 0.1 uM pretreated for 30 mins followed by rhodamine-tagged FP probe addition and measured after 30 mins by SDS-PAGE fluorescence analysis
[9] = biological target: T1, Palmitoleoyl-protein carboxylesterase NOTUM; experiment: Inhibition of rhodamine-tagged FP probe binding to NOTUM in human SW620 cells conditioned medium at 0.01 to 1 uM pretreated for 30 mins followed by rhodamine-tagged FP probe addition and measured after 30 mins by SDS-PAGE fluorescence analysis; conditions: 0.5 h
[10] = biological target: T3, Monoacylglycerol lipase ABHD6 (Homo sapiens); experiment: Inhibition of ABHD6 in human SW620 cells at 0.1 uM after 30 mins by rhodamine-azide reporter tagged based SDS-PAGE fluorescence analysis
Summary of the method: (§2)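 Alkyne probe analogue was added to SW620 conditioned medium or cellular lysate for 30 min at 37 °C. Samples were clicked to a rhodamine-azide tag by copper-mediated azide–alkyne cycloaddition, then read by SDS-PAGE and in-gel fluorescence.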

[11] = biological target: T1, Palmitoleoyl-protein carboxylesterase NOTUM; experiment: Inhibition of NOTUM in human SW620 cells conditioned medium at 0.01 to 1 uM measured after 30 mins by rhodamine-azide reporter tagged based SDS-PAGE fluorescence analysis; conditions: 0.5 h; summary of the method: as §2
[12] = biological target: T3, Monoacylglycerol lipase ABHD6 (Homo sapiens); experiment: Inhibition of rhodamine-tagged FP probe binding to ABHD6 in human SW620 cells at 0.1 to 10 uM pretreated for 2 hrs followed by rhodamine-tagged FP probe addition and measured after 30 mins by SDS-PAGE fluorescence analysis; summary of the method: as §1

Structure (SMILES) | inhibition [2] | IC50 [3] | inhibition (INH) [4] | further results
O=C1C2CN(Cc3ccc(Oc4ccccc4)nc3)CCN2C(=O)N1OC(=O)N1CCOc2ccccc21 (centres undefined) | inactive |  |  | IC50 [1]: 1.51 µM
COc1ccc(N2CCN(C(=O)ON3C(=O)C4CN(Cc5ccccc5Cl)CCN4C3=O)CC2)cc1 (centres undefined) |  | 0.2 µM | Active | 
COc1ccc(N2CCN(C(=O)ON3C(=O)C4CN(Cc5cccc(Cl)c5)CCN4C3=O)CC2)cc1 (centres undefined) |  | > 10 µM | Not Active | 
O=C(c1ccc(Cl)cc1)N1CCN2C(=O)N(OC(=O)N3CCOc4ccccc43)C(=O)C2C1 (centres undefined) |  | > 10 µM |  | inhibition [5]: Active; inhibition (INH) [6]: Not Active; IC50 [7]: > 5 µM
C#CCN1CCN(C(=O)ON2C(=O)C3CN(Cc4ccc(Cl)cc4)CCN3C2=O)c2ccccc21 (centres undefined) |  |  |  | inhibition [8]: inactive; inhibition (INH) [9]: Active; inhibition [10]: inactive; inhibition (INH) [11]: Active
COc1ccc(N2CCN(C(=O)ON3C(=O)C4CN(Cc5ccc(Cl)cc5)CCN4C3=O)CC2)cc1 (centres undefined) | Active | 0.29 µM | Active | inhibition [12]: Active
O=C1C2CN(Cc3ccc(Cl)cc3)CCN2C(=O)N1OC(=O)N1CCOc2ccccc21 (centres undefined) | inactive |  |  | 
